{
  "source": "ChEMBL document CHEMBL1759881",
  "about": "“Synthesis and anti-inflammatory activity of ent-kaurene derivatives” (Eur J Med Chem, 2011)",
  "key": {"RAW264.7 [1]": {"test_system": "RAW264.7", "test": "Antiinflammatory activity in mouse RAW264.7 cells assessed as inhibition of LPS-induced IL-1alpha production at 5 uM pretreated for 15 mins before LPS challenge measured after 24 hrs by ELISA", "type": "functional, cell-based", "in_short": "(§1)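 RAW 264.7 macrophages pre-incubated 15 min with compound or left untreated, then LPS 250 ng/ml for 24 h. IL-6, IL-1, TNF and IFN measured in supernatant by ELISA. Means ± S.D. of three independent experiments run in triplicate.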"}, "RAW264.7 [2]": {"test_system": "RAW264.7", "test": "Antiinflammatory activity in mouse RAW264.7 cells assessed as inhibition of LPS-induced nitric oxide release pretreated for 15 mins before LPS challenge measured after 24 hrs by Griess method", "type": "functional, cell-based", "in_short": "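RAW 264.7 cells pre-incubated 15 min with compound (1–25 range in the table; 1, 5, 10, 25, 50 for dose-response) or DMSO vehicle, then LPS 250 ng/ml for 24 h. Nitrite in supernatant measured by Griess reagent, absorbance at 548 nm against NaNO2 standard. IC50 is the concentration giving 50% inhibition of NO release. Means ± SD of three independent experiments in triplicate.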"}, "RAW264.7 [3]": {"test_system": "RAW264.7", "test": "Cytotoxicity against LPS-stimulated mouse RAW264.7 cells assessed as cell viability at 1 to 50 uM pretreated for 15 mins before LPS challenge measured after 24 hrs by MTT assay", "type": "cell-based", "settings": "raw264.7, 24 h", "in_short": "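RAW 264.7 cells pre-treated 15 min with compound (1, 5, 10, 25, 50), then LPS 250 ng/ml for 24 h. Viability by MTT: 4 h at 37 °C, formazan dissolved in DMSO, absorbance 540 nm, relative to untreated control. Triplicate; means ± S.D. of three experiments.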"}, "RAW264.7 [4]": {"test_system": "RAW264.7", "test": "Antiinflammatory activity in mouse RAW264.7 cells assessed as inhibition of LPS-induced NOS2 mRNA expression pretreated at 5 uM for 15 mins before LPS challenge measured after 4 hrs by RT-PCR analysis", "type": "functional, cell-based", "in_short": "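Macrophages pre-incubated 15 min with compound, then LPS 250 ng/ml for 4 h. NOS-2 mRNA measured by real-time quantitative PCR, samples in duplicate, normalized to housekeeping gene 36B4 (acidic ribosomal phosphoprotein P0). Fold induction taken from average replicate values. Means ± S.D. of three independent experiments in triplicate; Student's unpaired t test vs LPS.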"}, "RAW264.7 [5]": {"test_system": "RAW264.7", "test": "Antiinflammatory activity in mouse RAW264.7 cells assessed as inhibition of LPS-induced IL-6 production at 5 uM pretreated for 15 mins before LPS challenge measured after 24 hrs by ELISA", "type": "functional, cell-based", "in_short": "as §1"}, "RAW264.7 [6]": {"test_system": "RAW264.7", "test": "Inhibition of NF-kappaB activation in LPS-stimulated mouse RAW264.7 cells assessed as IkappaBalpha degradation pretreated at 5 uM for 15 mins before LPS challenge measured after 24 hrs by Western blotting", "type": "cell-based"}, "RAW264.7 [7]": {"test_system": "RAW264.7", "test": "Antiinflammatory activity in mouse RAW264.7 cells assessed as inhibition of LPS-induced TNFalpha production at 5 uM pretreated for 15 mins before LPS challenge measured after 24 hrs by ELISA", "type": "functional, cell-based", "in_short": "as §1"}, "[8]": {"test": "Cytotoxicity against LPS-stimulated mouse RAW264.7 cells assessed as cell viability at 1 to 25 uM pretreated for 15 mins before LPS challenge measured after 24 hrs by MTT assay", "type": "cell-based", "settings": "LPS-stimulated RAW264.7 cells, read-out: Activity", "in_short": "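RAW 264.7 cells plated at 10⁵ cells/well, treated with compound at 1–25 in the presence of LPS 250 ng/ml for 24 h. MTT then added for 4 h at 37 °C, formazan extracted in DMSO, absorbance read at 540 nm. Viability expressed relative to untreated controls. Triplicate wells, at least three independent experiments.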"}, "RAW264.7 [9]": {"test_system": "RAW264.7", "test": "Antiinflammatory activity in mouse RAW264.7 cells assessed as inhibition of LPS-induced IFN-gamma production at 5 uM pretreated for 15 mins before LPS challenge measured after 24 hrs by ELISA", "type": "functional, cell-based", "in_short": "as §1"}, "RAW264.7 [10]": {"test_system": "RAW264.7", "test": "Antiinflammatory activity in mouse RAW264.7 cells assessed as inhibition of LPS-induced NOS2 protein expression pretreated at 5 uM for 15 mins before LPS challenge measured after 24 hrs by Western blotting", "type": "functional, cell-based", "in_short": "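Macrophages pre-incubated 15 min with compound, then LPS 250 ng/ml for 24 h. NOS-2 protein detected by Western blot with β-actin as loading control. A representative of three experiments is shown.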"}},
  "note": "The source made the active and inactive calls. No cut-off for these calls is given here.",
  "data": [
    {"compound": "C[C@@]12CCC[C@@](C)(C(=O)OC[Si](C)(C)C)[C@H]1CC[C@@]1(CC(=O)O)CCCC[C@H]12", "values": [
      {"measurement": "Activity", "setting": "RAW264.7 [1]", "value": "Active"},
      {"measurement": "IC50", "setting": "RAW264.7 [2]", "value": 7, "unit": "µM"},
      {"measurement": "inhibition", "setting": "RAW264.7 [2]", "value": "Dose-dependent effect"},
      {"measurement": "Activity", "setting": "RAW264.7 [3]", "value": "Non-toxic"},
      {"measurement": "Activity", "setting": "RAW264.7 [4]", "value": "Active"},
      {"measurement": "Activity", "setting": "RAW264.7 [5]", "value": "Active"},
      {"measurement": "Activity", "setting": "RAW264.7 [6]", "value": "Active"},
      {"measurement": "Activity", "setting": "RAW264.7 [7]", "value": "Active"},
      {"measurement": "viability at 24 h, up to 25 µM", "setting": "[8]", "value": 95, "unit": "%"},
      {"measurement": "Activity", "setting": "RAW264.7 [9]", "value": "Active"},
      {"measurement": "Activity", "setting": "RAW264.7 [10]", "value": "Active"}
    ]},
    {"compound": "C[C@@]12CCC[C@@](C)(C(=O)OCc3ccccc3)[C@H]1CC[C@@]1(CC(=O)O)CCCC[C@H]12", "values": [
      {"measurement": "Activity", "setting": "RAW264.7 [1]", "value": "Active"},
      {"measurement": "IC50", "setting": "RAW264.7 [2]", "value": 7, "unit": "µM"},
      {"measurement": "inhibition", "setting": "RAW264.7 [2]", "value": "Dose-dependent effect"},
      {"measurement": "Activity", "setting": "RAW264.7 [3]", "value": "Non-toxic"},
      {"measurement": "Activity", "setting": "RAW264.7 [4]", "value": "Active"},
      {"measurement": "Activity", "setting": "RAW264.7 [5]", "value": "Active"},
      {"measurement": "Activity", "setting": "RAW264.7 [6]", "value": "Active"},
      {"measurement": "Activity", "setting": "RAW264.7 [7]", "value": "Active"},
      {"measurement": "viability at 24 h, up to 25 µM", "setting": "[8]", "value": 95, "unit": "%"},
      {"measurement": "Activity", "setting": "RAW264.7 [9]", "value": "Active"},
      {"measurement": "Activity", "setting": "RAW264.7 [10]", "value": "Active"}
    ]},
    {"compound": "C=C1C[C@@]23CC[C@H]4[C@@](C)(CCC[C@@]4(C)C(=O)O)[C@@H]2CCC1C3", "note": "(single isomer, unassigned) [KAURENOIC ACID]", "values": [
      {"measurement": "IC50", "setting": "RAW264.7 [2]", "value": "> 25", "unit": "µM"},
      {"measurement": "viability at 24 h, up to 25 µM", "setting": "[8]", "value": 70, "unit": "%"}
    ]},
    {"compound": "COC(=O)[C@]1(C)CCC[C@@]2(C)[C@@H]3CC[C@@H]4C[C@@]3(CC[C@@H]21)C[C@H]4C=O", "values": [
      {"measurement": "IC50", "setting": "RAW264.7 [2]", "value": "> 25", "unit": "µM"},
      {"measurement": "viability at 24 h, up to 25 µM", "setting": "[8]", "value": 90, "unit": "%"}
    ]},
    {"compound": "C=C1[C@@H]2CC=C3[C@@](CC[C@@H]4[C@](C)(C(=O)OC)CCC[C@@]34C)(C2)[C@H]1O", "values": [
      {"measurement": "IC50", "setting": "RAW264.7 [2]", "value": "> 25", "unit": "µM"},
      {"measurement": "viability at 24 h, up to 25 µM", "setting": "[8]", "value": 67, "unit": "%"}
    ]}
  ]
}
